Where a chain is given by its changes, count along the chain named. Read-outs that look alike come from different tables or passages of the source.
Assays:
SULT2B1b S347D [1] = target: T1, SULT2B1b S347D (Homo sapiens, UniProt O00204, S347D); assay: Initial-rate 1-HP sulfonation; details: for Ki: read-out: Ki 7-DH
T1 sequence (O00204 1-365 S347D): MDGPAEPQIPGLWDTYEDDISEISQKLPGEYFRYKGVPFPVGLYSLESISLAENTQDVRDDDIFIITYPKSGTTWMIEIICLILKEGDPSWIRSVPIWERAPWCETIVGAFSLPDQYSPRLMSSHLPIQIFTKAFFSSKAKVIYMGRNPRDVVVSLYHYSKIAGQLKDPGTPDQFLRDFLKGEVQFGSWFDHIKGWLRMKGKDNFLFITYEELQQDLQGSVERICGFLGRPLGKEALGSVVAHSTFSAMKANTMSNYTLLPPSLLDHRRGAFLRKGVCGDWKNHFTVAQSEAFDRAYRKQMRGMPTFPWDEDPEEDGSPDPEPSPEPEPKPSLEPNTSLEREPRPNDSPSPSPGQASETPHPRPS

SULT2B1b = details: cited from earlier work
SULT2B1b S347D [2] = target: T1, SULT2B1b S347D; assay: Equilibrium binding via intrinsic fluorescence
Method in brief: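 Intrinsic fluorescence titrations of purified His/GST/MBP-tag-cleaved enzyme, excitation 290 nm, in KPO4 (50 mM), pH 7.5, 25 ± 2 °C. […] Triplicate averaged data were fit to a single-site-per-monomer model.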

SULT2B1b S347D [3] = target: T1, SULT2B1b S347D; assay: Stopped-flow ligand-binding studies
SULT2B1b, S347D, W13A = target: T2, SULT2B1b, S347D, W13A (Homo sapiens, UniProt O00204, S347D/W13A); assay: Initial-rate parameters, direct-contact mutant W13A; details: read-out: Km PAPS; W13A; saturating 1-HP (100 μM); (−) quercetin
T2 sequence (O00204 1-365 W13A/S347D): T1 sequence (O00204 1-365 S347D) with W13A

SULT2B1b, S347D, Y257A = target: T3, SULT2B1b, S347D, Y257A (Homo sapiens, UniProt O00204, S347D/Y257A); assay: Initial-rate parameters, direct-contact mutant Y257A; details: read-out: Km PAPS; Y257A; saturating 1-HP (100 μM); (−) quercetin
T3 sequence (O00204 1-365 Y257A/S347D): T1 sequence (O00204 1-365 S347D) with Y257A

SULT2B1b, S347D, W98A = target: T4, SULT2B1b, S347D, W98A (Homo sapiens, UniProt O00204, S347D/W98A); assay: Initial-rate parameters, direct-contact mutant W98A; details: read-out: Km PAPS; W98A; saturating 1-HP (100 μM); (−) quercetin
T4 sequence (O00204 1-365 W98A/S347D): T1 sequence (O00204 1-365 S347D) with W98A

[4] = system: Oc1ccc2ccc3cccc4ccc1c2c34; assay: Initial-rate parameters, non DTNB-reactive scaffold; type: biochemical, human; details: other: NR; saturating PAPS (300 μM); 25.0 °C
[5] = system: Oc1ccc2ccc3cccc4ccc1c2c34; assay: purified protein, by the assay type; details: saturating PAPS (300 μM), (−) quercetin, pH 7.5, 25.0 °C
[6] = system: Oc1ccc2ccc3cccc4ccc1c2c34; assay: Initial-rate parameters, spin-labeled mutant 21; type: biochemical, human; details: other: spin label at 21; saturating PAPS (300 μM); 25.0 °C
[7] = system: Oc1ccc2ccc3cccc4ccc1c2c34; assay: Initial-rate parameters, spin-labeled mutant 171; type: biochemical, human; details: other: spin label at 171; saturating PAPS (300 μM); 25.0 °C
[8] = system: Oc1ccc2ccc3cccc4ccc1c2c34; assay: Initial-rate parameters, spin-labeled mutant 247; type: biochemical, human; details: other: spin label at 247; saturating PAPS (300 μM); 25.0 °C

CC(C)CCC[C@@H](C)[C@H]1CC[C@H]2C3=CC=C4C[C@@H](O)CC[C@]4(C)[C@H]3CC[C@]12C [7-DH, 7-dehydrocholesterol]
α (fraction turnover at saturation), 7-DH (SULT2B1b S347D [1]; PAPS 30 μM, 1-HP 100 μM): 0.11 ± 0.02
Ki (SULT2B1b S347D [1]): 110 nM
Ki (SULT2B1b S347D [1]; PAPS 30 μM, 1-HP 100 μM, noncompetitive partial-inhibition model): 110 ± 7 nM
SULT2B1b substrate (SULT2B1b): neither of which is a SULT2B1b substrate

CC(C)=CCC[C@@H](C)[C@H]1CC[C@H]2[C@@H]3CC=C4C[C@@H](O)CC[C@]4(C)[C@H]3CC[C@]12C [24-DH, 24-dehydrocholesterol]
inhibition of SULT2B1b turnover (SULT2B1b S347D [1]; concentrations as high as 10 μM): does not inhibit
SULT2B1b substrate (SULT2B1b): neither of which is a SULT2B1b substrate

Nc1ncnc2c1ncn2[C@@H]1O[C@H](COP(=O)(O)O)[C@@H](OP(=O)(O)O)[C@H]1O [PAP, 3′-phosphoadenosine 5′-phosphate]
Kd (SULT2B1b S347D [2]): 380 nM

Nc1ncnc2c1ncn2[C@@H]1O[C@H](COP(=O)(O)OS(=O)(=O)O)[C@@H](OP(=O)(O)O)[C@H]1O [PAPS, 3′-phosphoadenosine 5′-phosphosulfate]
koff (SULT2B1b S347D [3]; (−) Quc): 3.0 (0.2) s^−1
kon (SULT2B1b S347D [3]; (−) Quc): 8.0 (0.3)^1 μM^−1s^−1
rate constant for release of PAPS (SULT2B1b S347D [3]; absence of quercetin): 3.0 ± 0.2 s⁻¹
decrease of koff PAPS (SULT2B1b S347D [3]; at saturating quercetin): 14 fold
rate constant for PAPS release (SULT2B1b S347D [3]; at saturating quercetin): 0.22 ± 0.2 s⁻¹
Kd (SULT2B1b S347D [3]; read-out: Kd PAPS (koff/kon), (−) Quc): 380 nM
Km (SULT2B1b, S347D, W13A): 0.36 µM
Km (SULT2B1b, S347D, Y257A): 0.37 µM
increase of PAPS affinity (SULT2B1b S347D [2]; at saturating quercetin): 12 fold
Km (SULT2B1b, S347D, W98A): 0.31 µM

SULT2B1b C81S, C225S, C278S, S347D (Homo sapiens; C225S/C278S/C81S/S347D)
Km [4]: 3.5 (0.2) μM
kcat [4]: 3.3 s⁻¹

SULT2B1b S347D (Homo sapiens; S347D)
Km ([5]; other: WT): 3.8 (0.3) μM
kcat ([5]; other: WT): 3.4 s⁻¹

SULT2B1b S347D spin-labeled at residue 21 (Homo sapiens; C225S/C278S/C81S/S21C/S347D)
Km [6]: 4.2 (0.3) μM
kcat [6]: 3.6 s⁻¹

SULT2B1b S347D spin-labeled at residue 171 (Homo sapiens; C225S/C278S/C81S/S347D/T171C)
Km [7]: 4.1 (0.2) μM
kcat [7]: 3 s⁻¹

SULT2B1b S347D spin-labeled at residue 247 (Homo sapiens; C225S/C278S/C81S/S247C/S347D)
Km [8]: 3.6 (0.3) μM
kcat [8]: 3.5 s⁻¹

SULT2B1b, S347D, W13A (Homo sapiens; S347D/W13A)
Km ([5]; other: W13A): 4.2 (0.3) μM

SULT2B1b, S347D, W98A (Homo sapiens; S347D/W98A)
Km ([5]; other: W98A): 3.6 (0.2) μM

SULT2B1b, S347D, Y257A (Homo sapiens; S347D/Y257A)
Km ([5]; other: Y257A): 4.0 (0.3) μM

From PMC9260854 (Biochemistry, 2022)
